Assay outcomes deposited in PubChem by several laboratories.
Many of the other results were omitted from the sample, so hits are more common in it than they were.
XBP1 UPR activ = activators of adaptive arm of unfolded protein response (XBP1). activation, % at 20 µM. 330,000 tested, 0.33% active. AID 463104. CHO-XBP1 luciferase reporter, IRE1-XBP1 UPR activation, luminescence; percent of tunicamycin response, DMSO as zero;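 active = versus positive control, 20 µM dose yields 30% or more activation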;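 note: 100% = tunicamycin at 10 µg/mL and 0% = DMSO only wells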
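Material – CHO cell line with stable XBP1 luciferase reporter · Buffer or medium – F12 plus 10% FBS · Compound – single point, 20 µM final compound, 1% DMSO · Schedule – 16-18 h cell attachment at 37 °C, then 6 h compound exposure · Signal – Steady-Glo luminescence read · Benchmarks – high control tunicamycin 10 µg/mL final, low control DMSO vehicle only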
CHOP inh = CHOP inhibition in unfolded protein response | CHO-K1 CHOP-promoter luciferase, tunicamycin-induced, 15-18 h | inhibition, % at 10 µM | 220,000 tested, 3.8% active | AID 2732;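 active = compounds that reduced the stress-induced luciferase reporter signal by more than about 70% of percent inhibition, limit read from the data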;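 note: 0% = tunicamycin plus vehicle and 100% = wells without tunicamycin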
NOD2 RIPK2 PPI = blocks binding of human NOD2 to RIPK2; O43353; CHO BLA complementation NOD2-RIPK2, CCF4 ratio; inhibition, % at 4.98 µM; 360,000 tested, 0.38% active; AID 624267; in the data active = inhibition above about 21%;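 note: 0% = vehicle only and 100% = reference blocker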
UPR CHOP act = activators of apoptotic arm of unfolded protein response (CHOP) | CHO-CHOP luciferase reporter, UPR activation, luminescence; percent of tunicamycin response over DMSO baseline | activation, % at 10 µM | 330,000 tested, 0.34% active | AID 449763;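 active = at 10 µM dose, activation of 40% or more, normalized to positive control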;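 note: 100% = tunicamycin at 10 µg/mL and 0% = DMSO alone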
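Assay system: CHO-CHOP cells, stable luciferase reporter of PERK-eIF2a-CHOP signalling / Buffer or medium: F12 plus 10% serum / Compound dosing: one dose, 10 µM in 0.5% DMSO / Times: 6 h compound treatment, 37 °C / Technique: luciferase luminescence / Read-out: % reporter activation, DMSO baseline versus tunicamycin full activation / Benchmarks: tunicamycin and DMSO controls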
TLR4-MyD88 BLA = inhibitors of human TLR4-MyD88 binding; O00206+Q99836; HeLa CL3-4 TLR4/MyD88 BLA complementation, FRET ratio; inhibition, % at 8.4 µM; 200,000 tested, 0.18% active; AID 861; in the data active = inhibition above about 25%;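 note: 0% = vehicle and 100% = reference inhibitor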
TLR9-MyD88 inh = TLR9-MyD88 interaction inhibition | CHO BLA complementation TLR9-MyD88, CCF4 FRET ratio | inhibition, % at 4.98 µM | 340,000 tested, 0.21% active;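 active = inhibition above the mean over all tested compounds plus 3 SD, cut at about 21% in these data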;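 note: 0% = DMSO only wells and 100% = clavulanate BLA inhibitor control wells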
CHOP confirm = confirmation of CHOP induction inhibitors. 2,100 tested, 45% active. shares compounds with CHOP inh. inhibition, % at 10 µM. CHO-CHOP promoter luciferase reporter, tunicamycin-induced, luminescence;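 active = mean of three repeat readings of reporter signal inhibition above a set limit, cut at about 70% in these data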;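 note: 0% = tunicamycin plus vehicle and 100% = wells lacking tunicamycin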
* marks the source's active call; other numbers are inactive results; . = no result shown.

SMILES | XBP1 UPR activ | CHOP inh | NOD2 RIPK2 PPI | UPR CHOP act | TLR4-MyD88 BLA | TLR9-MyD88 inh | CHOP confirm
Cc1ccc(C)c(CN2CCSCC2)c1 | -5 | . | 0 | 3 | . | 0 | .
CC1=CC(C)(C)N2C(=O)C3(SCC(=O)N3c3ccc(F)cc3)c3cc(C)cc1c32 (centres undefined) | 2 | 108* | -3 | -1 | -2 | -6 | 112*
Cc1ccc(S(=O)(=O)Nc2ccccc2-c2ccccc2NS(=O)(=O)c2ccc(C)cc2)cc1 | -1 | 25 | -1 | 1 | 4 | 3 | .
CC1CCCN(C(=O)c2cn(-c3ccccc3)nc2-c2cccnc2)C1 (centres undefined) | 1 | . | 0 | 1 | . | 3 | .
CCOC(=O)c1c(-c2ccc(C)cc2)csc1NC1=NS(=O)(=O)c2ccccc21 | 9 | 101* | -3 | 0 | -5 | 0 | -20
COc1cc(/C=C2/C(=O)c3cccc([N+](=O)[O-])c3C2=O)c(Br)cc1O | . | 107* | -10 | . | 8 | 1 | 4
COC(=O)c1cc([N+](=O)[O-])c(-n2cncn2)c([N+](=O)[O-])c1 | . | 110* | 0 | . | 10 | -1 | 17
COc1ccc(/C=C/C(=O)c2cc(F)ccc2OC(=O)c2ccc(OC)c(OC)c2)cc1OC | 1 | 1 | 3 | 1 | -7 | -7 | .
O=C(Nc1nc2ccc(SC(F)F)cc2s1)c1ccc(NS(=O)(=O)c2ccc(F)c(F)c2)cc1 | 2 | 106* | 1 | 7 | 10 | 2 | -5
CCC1CCCCN1c1nc(-c2ccncc2)nc2ccccc12 (centres undefined) | 4 | 99* | -8 | 1 | -10 | -5 | 15
C=C/C(C)=C/[C@@]1(C)SC(=O)C(C)=C1O | . | -6 | . | . | . | . | .
Cc1ccc(S(=O)(=O)c2c(N)n(CCCN(C)C)c3nc4ccccc4nc23)cc1 | 0 | 0 | -5 | 2 | . | -6 | .
COC(=O)c1cc(NC(=O)c2c(F)c(F)c(F)c(F)c2F)cc(C(=O)OC)c1 | -3 | 20 | 9 | 1 | 0 | -6 | .
COc1cc(/C=N/N2CCN(C3c4ccccc4-c4ccccc43)CC2)ccc1O | -3 | 106* | -4 | 0 | 6 | -5 | 38
Cc1ccc(C)c(NC(=O)C2CC3c4ccccc4C2c2ccccc23)c1 (centres undefined) | -2 | 99* | 6 | 0 | -18 | -6 | 16
CCCCn1c(O)c2n(c1=O)Cc1ccccc1N=C2c1ccc(C)cc1 | . | . | 1 | . | . | . | .
Cc1cccc(/C=C2/S/C(=N/N=C3\CC4CCC3(C)C4(C)C)NC2=O)c1 (centres undefined) | 1 | 105* | 4 | -2 | 3 | 1 | 106*
Cc1ccc(C)c(Cn2nnc(C(=O)Nc3ccc4c(c3)OCCO4)c2N)c1 | 0 | . | -1 | 5 | . | -6 | .
O=C(Cc1cccc(C(F)(F)F)c1)NCc1cccc(Cl)c1 | 0 | 24 | 9 | 1 | -13 | -2 | .
Cc1nn(-c2ccccc2)c(OC(=O)c2cccs2)c1S(=O)(=O)c1ccccc1 | -5 | 106* | -9 | 1 | -19 | -8 | 15
O=C(CSc1nnc(-c2ccc3c(c2)OCO3)n1-c1ccccc1)c1ccccc1 | -1 | 33 | 2 | 0 | 0 | -9 | .
CCOc1ccc(CCNc2ccc3nnc(-c4ccccc4)n3n2)cc1OCC | -4 | 97* | 0 | 1 | 4 | 1 | 64
O=C(CCCCCn1c(=O)[nH]c2ccccc2c1=O)NCCCN1CCN(c2ccccc2F)CC1 | 0 | 2 | -7 | 2 | 6 | 0 | .
C=CCn1c(SCC(=O)NC(=O)NCc2ccco2)nc2sc(C)c(C)c2c1=O | 2 | 104* | 11 | 2 | -6 | -5 | 30
Clc1nssc1=Nc1ccc(Br)cc1 | . | 106* | -2 | . | 2 | 1 | 131*
